Key:
Mus musculus = species on record: Mus musculus; test: Cellular cytotoxicity in normal mouse spleen stimulated with concanavalin A; format: functional
Method in brief: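 Normal murine spleen cells at 2.5 × 10^6 or 5 × 10^6 cells/mL in complete RPMI 1640 with 10% FCS, stimulated with ConA 2.5 µg/mL. Analogue range added in triplicate, incubated 48 h at 37 °C, 5% CO2. MTT then added for 4-6 h, formazan dissolved in acidified 2-propanol, OD at 600 nm. CC50 by linear interpolation against untreated controls.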

[1] = molecular target: Human immunodeficiency virus type 1 reverse transcriptase (Human immunodeficiency virus 1, UniProt Q72547); test: Inhibitory activity against HIV-reverse transcriptase (HIV-RT)
H9 = test: Cellular cytotoxicity against human lymphocytic cell lines H-9.; format: functional
Method in brief: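 H-9 and CCRF-CEM human lymphocytic lines subcultured in complete RPMI 1640 with 10% FCS, without ConA or β-mercaptoethanol, at 6.25 × 10^5 and 2 × 10^6 cells/mL. Triplicate wells given a range of analogue concentrations at 37 °C, 5% CO2 for 48 h, then MTT 4-6 h, read at 600 nm. CC50 by linear interpolation versus untreated cells; data from both lines pooled.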

Row | SMILES | IC50 [1] | CC50 (Mus musculus) | CC50 (H9)
1 | CC(=O)NC1=CC(=O)c2ccc(-c3[nH]c(C(=O)OCCOP(=O)(O)O)cc4c5ccccc5nc3-4)nc2C1=O | 3 µM | 29 µM | 27 µM
2 | COC(=O)c1[nH]c(-c2ccc3c(n2)C(=O)C(NC(C)=O)=CC3=O)c2nc3ccccc3c-2c1C | 15.1 µM | 62 µM | 31 µM
3 | CCCCOC(=O)c1cc2c([nH]c3ccccc32)c(-c2ccc3c(n2)C(=O)C(NC(=O)CCC)=CC3=O)n1 [LAV12] | 5.8 µM | 81 µM | 50 µM

More lines, main results first:

Row | IC50 [1] | SMILES | CC50 (Mus musculus) | CC50 (H9)
4 | 12.7 µM | CC(=O)NC1=CC(=O)c2ccc(-c3[nH]c(C(N)=O)cc4c5ccccc5nc3-4)nc2C1=O | 50 µM | 95 µM
5 | 13.3 µM | CC(=O)NC1=CC(=O)c2ccc(-c3[nH]c(C(=O)O)cc4c5ccccc5nc3-4)nc2C1=O | 47 µM | 81 µM

— ChEMBL document CHEMBL1145946, “Novel lavendamycin analogues as potent HIV-reverse transcriptase inhibitors: synthesis and evaluation of anti-reverse transcriptase activity of amide and ester analogues of lavendamycin” (J Med Chem, 2003)
